Assay results reported in ChEMBL document CHEMBL1909621, “Synthesis and biological evaluation of novel nitrogen- and sulfur-containing hetero-1,4-naphthoquinones as potent antifungal and antibacterial agents” (2011).
≈ marks a conversion by molar mass, not a printed value. Calls of active or inactive are those of the source. The calls are words filed in the database; no cut-off is given here.

What was measured:
Assay type in all cases: functional
[1] = test system: Aspergillus niger; experiment: Antifungal activity against Aspergillus niger F-1119 at 0.1% after 48 to 72 hrs by diffusion technique
Procedure, shortened: (§1)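 Fungi. Disk diffusion: 10⁹ spores (cells)/1 mL inoculum. Incubated 48–72 h at 28–30 °C. Zone around disk measured, with a nystatin control disk. Serial dilution: compounds dissolved in DMSO and diluted into wort agar, then inoculated. Incubated at 30 °C for 24–72 h. MIC recorded.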

[2] = test system: Mycobacterium; experiment: Antibacterial activity against Mycobacterium luteum b-917 at 0.5% after 24 hrs by diffusion technique
[3] = test system: Mycobacterium; experiment: Antibacterial activity against Mycobacterium luteum b-917 at 0.1% after 24 hrs by diffusion technique
[4] = test system: Yamadazyma tenuis; experiment: Antifungal activity against Candida tenuis VKM Y-70 at 0.5% after 48 to 72 hrs by diffusion technique; procedure, shortened: as §1
[5] = test system: Yamadazyma tenuis; experiment: Antifungal activity against Candida tenuis VKM Y-70 after 24 to 72 hrs by serial dilution technique; procedure, shortened: as §1
[6] = test system: Staphylococcus aureus; experiment: Antibacterial activity against Staphylococcus aureus 209-P at 0.5% after 24 hrs by diffusion technique
[7] = test system: Aspergillus niger; experiment: Antifungal activity against Aspergillus niger F-1119 after 24 to 72 hrs by serial dilution technique; procedure, shortened: as §1
[8] = test system: Yamadazyma tenuis; experiment: Antifungal activity against Candida tenuis VKM Y-70 at 0.1% after 48 to 72 hrs by diffusion technique; procedure, shortened: as §1
[9] = test system: Escherichia coli; experiment: Antibacterial activity against Escherichia coli B-906 at 0.1% after 24 hrs by diffusion technique
[10] = test system: Mycobacterium; experiment: Antibacterial activity against Mycobacterium luteum b-917 after 24 to 72 hrs by serial dilution technique
[11] = test system: Escherichia coli; experiment: Antibacterial activity against Escherichia coli B-906 after 24 to 72 hrs by serial dilution technique
[12] = test system: Aspergillus niger; experiment: Antifungal activity against Aspergillus niger F-1119 at 0.5% after 48 to 72 hrs by diffusion technique; procedure, shortened: as §1
[13] = test system: Escherichia coli; experiment: Antibacterial activity against Escherichia coli B-906 at 0.5% after 24 hrs by diffusion technique
[14] = test system: Staphylococcus aureus; experiment: Antibacterial activity against Staphylococcus aureus 209-P after 24 to 72 hrs by serial dilution technique
[15] = test system: Staphylococcus aureus; experiment: Antibacterial activity against Staphylococcus aureus 209-P at 0.1% after 24 hrs by diffusion technique

| Molecule | diameter of the inhibition zone (DIZ) [1] [mm] | diameter of the inhibition zone (DIZ) [2] [mm] | diameter of the inhibition zone (DIZ) [3] [mm] | diameter of the inhibition zone (DIZ) [4] [mm] | MIC [5] [µg/mL] | diameter of the inhibition zone (DIZ) [6] [mm] | MIC [7] [µg/mL] | diameter of the inhibition zone (DIZ) [8] [mm] | diameter of the inhibition zone (DIZ) [9] [mm] | MIC [10] [µg/mL] | inhibition [11] | diameter of the inhibition zone (DIZ) [12] [mm] | diameter of the inhibition zone (DIZ) [13] [mm] | MIC [14] [µg/mL] | diameter of the inhibition zone (DIZ) [15] [mm] | inhibition zone (IZ) [8] [mm] | inhibition [14] | inhibition [5] | inhibition [7] | inhibition [10] |
| --- | --- | --- | --- | --- | --- | --- | --- | --- | --- | --- | --- | --- | --- | --- | --- | --- | --- | --- | --- | --- |
| CCOC1=C(SCCCCO)C(=O)c2ccccc2C1=O | 0 | 25.4 | 14.7 | 14.7 | 15.6 (≈ 50.9 µM) | 19.4 | 31.2 (≈ 102 µM) | 8.4 | 0 | 31.2 (≈ 102 µM) | inactive | 10 | 0 | 250 (≈ 816 µM) | 12 | – | – | – | – | – |
| NYSTATIN | – | – | – | – | – | – | – | – | – | – | – | – | – | – | – | 19 | – | – | – | – |
| O=C1C(SCc2ccc(Cl)cc2)=C(SCc2ccc(Cl)cc2)C(=O)c2ccccc21 | 0 | 0 | 0 | 7.4 | 15.6 (≈ 33.1 µM) | 0 | 31.2 (≈ 66.2 µM) | 0 | 0 | 125 (≈ 265 µM) | inactive | 0 | 0 | – | 0 | – | inactive | – | – | – |
| O=C1C(SCCCCCCCCCO)=C(SCCCCCCCCCO)C(=O)c2ccccc21 | 0 | 0 | 0 | 0 | – | 0 | – | 0 | 0 | – | inactive | 6 | 0 | 250 (≈ 493 µM) | 0 | – | – | inactive | inactive | – |
| O=C1C2=C(SCCSCCSC3=C(SCCSCCS2)C(=O)c2ccccc2C3=O)C(=O)c2ccccc21 | 0 | 0 | 0 | 0 | 31.2 (≈ 50.6 µM) | 0 | – | 0 | 0 | – | inactive | 0 | 0 | – | 0 | – | inactive | – | inactive | inactive |
| Cc1cc(C)c(CSC2=C(SCc3c(C)cc(C)cc3C)C(=O)c3ccccc3C2=O)c(C)c1 | 0 | 0 | 0 | 0 | 125 (≈ 257 µM) | 0 | – | 0 | 0 | – | inactive | 0 | 0 | – | 0 | – | inactive | – | inactive | inactive |
| O=C1C(Sc2nc3ccc([N+](=O)[O-])cc3s2)=C(Sc2nc3ccc([N+](=O)[O-])cc3s2)C(=O)c2ccccc21 | 8 | 11.7 | 0 | 24 | 15.6 (≈ 27 µM) | 8 | 31.2 (≈ 53.9 µM) | 15 | 0 | 125 (≈ 216 µM) | inactive | 15 | 0 | – | 0 | – | inactive | – | – | – |
| O=C1C(SCc2ccco2)=C(SCc2ccco2)C(=O)c2ccccc21 | 8 | 10.4 | 7.7 | 0 | 15.6 (≈ 40.8 µM) | 7 | 62.5 (≈ 163 µM) | 0 | 0 | – | inactive | 10 | 0 | – | 0 | – | inactive | – | – | – |
| O=C1C(Sc2ncccn2)=C(Sc2ncccn2)C(=O)c2ccccc21 | 7 | 11.7 | 6.7 | 7 | 125 (≈ 330 µM) | 9 | 500 (≈ 1320 µM) | 6 | 0 | 500 (≈ 1320 µM) | – | 9 | 0 | 62.5 (≈ 165 µM) | 6 | – | – | – | – | – |
| CN[C@H](CC(C)C)C(=O)N[C@H]1C(=O)N[C@@H](CC(N)=O)C(=O)N[C@H]2C(=O)N[C@H]3C(=O)N[C@H](C(=O)N[C@H](C(=O)O)c4cc(O)cc(O)c4-c4cc3ccc4O)[C@H](O)c3ccc(c(Cl)c3)Oc3cc2cc(c3O[C@@H]2O[C@H](CO)[C@@H](O)[C@H](O)[C@H]2O[C@H]2C[C@](C)(N)[C@H](O)[C@H](C)O2)Oc2ccc(cc2Cl)[C@H]1O [VANCOMYCIN] | – | – | 18 | – | – | – | – | – | 14 | – | – | – | – | – | 15 | – | – | – | – | – |
